# Test results: ChEMBL document CHEMBL4725371, “A Novel Redox Modulator Induces a GPX4-Mediated Cell Death That Is Dependent on Iron and Reactive Oxygen Species” (J Med Chem, 2020)
# The source made the active and inactive calls. No cut-off for these calls is given here.
# Columns and labels:
# MIA PaCa-2 [1] = test: Cytotoxicity against human MIA PaCa-2 cells measured after 72 hrs in presence of N-acetylcysteine by MTT assay; assay type: functional, cell-based; conditions: MIA PaCa-2, 72 h
# PANC-1 = test: Cytotoxicity against human PANC-1 cells measured after 72 hrs by MTT assay; assay type: functional, cell-based; conditions: PANC-1, 72 h
# Outline: (§1)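 Cells were kept in RPMI 1640 with 10% FBS at 37 °C, 5% CO₂, under 35 passages. Cells were seeded, attached overnight and treated with compound or DMSO for 72 h. MTT was added at 0.3 mg/mL for 3 h, then dissolved in DMSO and read as absorbance at 570 nm. IC50 was fitted from the curve. Values are mean ± sd of three independent experiments.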
# [2] = biological target: Signal transducer and activator of transcription 3 (Homo sapiens) (UniProt P40763); test: Inhibition of STAT3 phosphorylation in human PANC-1 cells at 1.2 to 1.8 uM measured after 4 hrs by Western blot analysis; assay type: cell-based; conditions: dose microM 1.2-1.8, time 4.0 hrs
# Outline: (§2)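 Cells were treated 4 h at the stated concentrations and lysed in RIPA with protease and phosphatase inhibitors. 25 μg protein was resolved on 10% SDS gels, transferred to PVDF and probed for STAT3, pSTAT3, pH2AX and GAPDH. Detection used fluorescent secondary antibodies, with normalisation to loading control.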
# MIA PaCa-2 [3] = test: Induction of DNA damage in human MIA PaCa-2 cells assessed as increase in H2AX phosphorylation at 1 to 1.5 uM measured after 4 hrs by Western blot analysis; assay type: functional, cell-based; conditions: dose microM 1-1.5, time 4.0 hrs; outline: as §2
# [4] = Drug metabolism in mouse plasma assessed as 6-[4-[(3S,5R)-3,5-dihydroxy-4-methyl-piperazin-1-yl]anilino]quinazoline-5,8-dione formation at 500 uM measured after 0.5 hrs by LC-MS/MS analysis; assay type: ADME, cell-free
# Outline: (§3)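 Compound (500 μM DMSO stock, 1 μL per 500 μL) was incubated in pooled mouse plasma. Samples were taken at 0.5 h and metabolites identified by LC-MS/MS.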
# MIA PaCa-2 [5] = test: Cytotoxicity against human MIA PaCa-2 cells transfected with GPX4 siRNA measured after 72 hrs by MTT assay; assay type: functional, cell-based
# [6] = Half life in mouse plasma at 500 uM by LC-MS/MS analysis; assay type: ADME, cell-free; conditions: 500 µM
# Outline: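 Compound (500 μM DMSO stock) was added at 1 μL per 500 μL pooled plasma. Samples were taken at 0, 0.17, 0.5, 1, 2 and 4 h and centrifuged at 3500 g for 10 min. Supernatant was run by LC-MS/MS. t1/2 came from the slope of ln(compound/internal standard peak area) against time.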
# MIA PaCa-2 [7] = test: Down regulation of LRPPRC gene expression in human MIA PaCa-2 cells at 3 times IC50 measured after 4 hrs by Trizol reagent based Bru labelling based gene sequence analysis; assay type: functional, cell-based
# Outline: (§4)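 Bru-seq: 2 × 10⁶ cells were seeded in duplicate and treated at 3 × IC50 for 4 h. Bromouridine (2 mM final) was added for the last 30 min at 37 °C. Total RNA was extracted in TRIzol. BrU-labelled RNA was captured with anti-BrdU magnetic beads, made into cDNA libraries and deep-sequenced.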
# MIA PaCa-2 [8] = test: Inhibition of colony formation in human MIA PaCa-2 cells at 0.5 uM measured after 7 to 9 days in presence of ferroptosis inhibitor liproxstatin-1 by crystal violet staining based assay; assay type: functional, cell-based; conditions: time day 7-9
# Outline: (§5)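 Cells seeded overnight in 96-well plates at 300 cells/well (MIA PaCa-2) or 600 cells/well (BxPC-3), in RPMI 1640 with 10% FBS. Inhibitor added 1 h before compound, then continuous exposure for 7–9 days until control wells were 80–90% confluent. Stained with 0.05% crystal violet for 30 min, imaged after overnight drying and quantified.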
# BXPC-3 = test: Cytotoxicity against human BXPC-3 cells measured after 72 hrs by MTT assay; assay type: functional, cell-based; conditions: BXPC-3, 72 h; outline: as §1
# MIA PaCa-2 [9] = test: Synergistic inhibition of colony formation in human MIA PaCa-2 cells at 0.25 uM measured after 24 hrs in presence of As2O3 by crystal violet staining based assay; assay type: functional, cell-based
# Outline: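 Colony formation in 96-well plates seeded at 300 (MIA PaCa-2) or 600 (PANC-1) cells/well. Napabucasin, As2O3 or olaparib added 1 h before test compound; drugs on cells 24 h. Plates kept until controls were 80–90% confluent (7–9 days), then stained with 0.05% crystal violet and quantified. Synergy scored by HSA and Bliss models.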
# [10] = Drug metabolism in mouse plasma assessed as 5,8-dimethoxy-N-[4-(4-methylpiperazin-1-yl)phenyl]quinazolin-6-amine formation at 500 uM measured after 0.5 hrs by LC-MS/MS analysis; assay type: ADME, cell-free; outline: as §3
# [11] = Half life in mouse liver microsomes at 10 uM in presence of NADPH by LC-MS/MS analysis; assay type: ADME, Microsome; conditions: liver microsomes
# Outline: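 Compound (10 μM working solution in 0.1 M phosphate buffer with 3.3 mM MgCl₂) was incubated with mouse liver microsomes and NADPH. Verapamil served as reference. Samples were taken at 0, 5, 10, 15, 30, 45 and 60 min and centrifuged at 3500 g. Supernatant was run by LC-MS/MS. t1/2 came from the slope of ln(peak area ratio) against time.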
# MIA PaCa-2 [12] = test: Down regulation of LRPPRC expression in human MIA PaCa-2 cells at 3 times IC50 measured after 4 hrs by proteomics analysis; assay type: functional, cell-based
# MIA PaCa-2 [13] = test: Inhibition of colony formation in human MIA PaCa-2 cells at 0.25 to 1 uM measured after 7 to 9 days in presence of caspase-dependent apoptosis inhibitor Z-VAD by crystal violet staining based assay; assay type: functional, cell-based; conditions: dose microM 0.25-1, time day 7-9; outline: as §5
# MIA PaCa-2 [14] = test: Down regulation of PNPT1 expression in human MIA PaCa-2 cells at 1.2 uM measured after 24 hrs by proteomics analysis; assay type: functional, cell-based
# Outline: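 MIA PaCa-2 cells were treated with 1.2 μM compound or DMSO for 24 h and lysed in RIPA buffer. 75 μg protein per sample was run in duplicate by TMT10plex-labelled proteomics. Abundance ratio was taken as treatment over control. Changes of at least 1.5-fold at FDR < 0.05 were scored.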
# MIA PaCa-2 [15] = test: Cytotoxicity against human MIA PaCa-2 cells measured after 72 hrs by MTT assay; assay type: functional, cell-based; conditions: MIA PaCa-2, 72 h; outline: as §1
# MIA PaCa-2 [16] = test: Effect on glutathione level in human MIA PaCa-2 cells at 1.5 to 6 uM measured after 2 to 4 hrs by GSH/GSSG-glo assay; assay type: functional, cell-based; conditions: dose microM 1.5-6, time hrs 2-4
# Outline: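 GSH/GSSG-Glo luminescent assay: 15,000–20,000 MIA PaCa-2 cells per well, attached overnight, treated 2 h and 4 h. Cells were lysed with total or oxidized glutathione reagent, then luciferin generation (30 min, room temperature) and detection reagents added. Luminescence was read after 15 min. Ratio was computed from net RLU as (total − GSSG)/(GSSG/2).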
# [17] = Drug metabolism in mouse plasma assessed as 2-amino-3-[6-[4-(4-methylpiperazin-1-yl)anilino]-5,8-dioxo-quinazolin-7-yl]sulfanyl-propanoic acid formation at 500 uM measured after 0.5 hrs by LC-MS/MS analysis; assay type: ADME, cell-free; outline: as §3
# MIA PaCa-2 [18] = test: Down regulation of PNPT1 gene expression in human MIA PaCa-2 cells at 3 times IC50 measured after 4 hrs by Trizol reagent based Bru labelling based gene sequence analysis; assay type: functional, cell-based; outline: as §4
# Chain of Signal transducer and activator of transcription 3 (Homo sapiens) (P40763 whole entry): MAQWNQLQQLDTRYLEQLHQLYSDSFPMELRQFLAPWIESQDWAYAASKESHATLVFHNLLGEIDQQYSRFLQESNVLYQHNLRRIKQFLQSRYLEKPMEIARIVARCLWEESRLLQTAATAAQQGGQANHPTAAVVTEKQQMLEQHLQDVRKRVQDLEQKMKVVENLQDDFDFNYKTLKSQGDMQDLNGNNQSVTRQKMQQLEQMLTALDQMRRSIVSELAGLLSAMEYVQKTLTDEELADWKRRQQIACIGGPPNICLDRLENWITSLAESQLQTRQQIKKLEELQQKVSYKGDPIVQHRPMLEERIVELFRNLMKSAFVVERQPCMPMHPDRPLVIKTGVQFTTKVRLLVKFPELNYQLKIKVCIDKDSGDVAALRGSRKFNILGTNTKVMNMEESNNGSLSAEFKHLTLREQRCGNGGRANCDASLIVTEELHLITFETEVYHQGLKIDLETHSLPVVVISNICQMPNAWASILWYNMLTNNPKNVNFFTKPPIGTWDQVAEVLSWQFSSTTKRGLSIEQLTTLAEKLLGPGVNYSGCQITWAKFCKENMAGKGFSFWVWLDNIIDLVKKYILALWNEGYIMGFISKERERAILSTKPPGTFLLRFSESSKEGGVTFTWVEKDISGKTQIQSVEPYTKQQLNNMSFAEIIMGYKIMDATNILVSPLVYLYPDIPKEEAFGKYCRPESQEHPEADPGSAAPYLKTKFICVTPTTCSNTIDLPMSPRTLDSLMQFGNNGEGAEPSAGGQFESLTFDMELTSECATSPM
smiles,measurement,setting,value
CN1CCN(c2ccc(NC3=CC(=O)c4ncncc4C3=O)cc2)CC1,IC50,MIA PaCa-2 [1],1110 nM
same,IC50,PANC-1,340 nM
same,inhibition,[2],Active
same,Activity,MIA PaCa-2 [3],Active
same,Drug metabolism,[4],Metabolite_Detected
same,Activity,MIA PaCa-2 [5],inactive
same,t1/2,[6],6 min
same,Activity,MIA PaCa-2 [7],Active
same,inhibition,MIA PaCa-2 [8],inactive
same,IC50,BXPC-3,900 nM
same,inhibition,MIA PaCa-2 [9],Active
same,Drug metabolism,[10],Metabolite_Detected
same,half-life at 10 µM,[11],> 60 min
same,Activity,MIA PaCa-2 [12],Active
same,inhibition,MIA PaCa-2 [13],Active
same,Activity,MIA PaCa-2 [14],Active
same,IC50,MIA PaCa-2 [15],640 nM
same,Activity,MIA PaCa-2 [16],inactive
same,Drug metabolism,[17],Metabolite_Detected
same,Activity,MIA PaCa-2 [18],Active
